The source made the active and inactive calls. The calls are words filed in the database; no cut-off is given here.
Columns and labels:
UACC-62 = assay: Growth inhibition of human UACC62 cells incubated for 48 hrs by sulforhodamine B assay; assay type: functional; settings: UACC-62, 48 h
Procedure, shortened: (§1)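 NCI-60 screen run per Rubinstein protocol. Sulforhodamine B optical density was read before and after 48 h exposure to compound or vehicle. The single-dose pass at 10⁻⁵ M reported percent growth relative to vehicle control and time-zero cell number. The five-dose follow-up used 10⁻⁴ to 10⁻⁸ M, giving GI₅₀ as the molar concentration causing 50% growth inhibition.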

NCI-H522 [1] = assay: Growth inhibition of human NCI-H522 cells at 10 uM after 48 hrs by sulforhodamine B assay relative to control; assay type: functional; settings: NCI-H522, 48 h, values are per cent of control
Procedure, shortened: (§2)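 NCI-60 single-dose screen. Cells exposed to 10⁻⁵ M or to vehicle for 48 h. Growth measured by sulforhodamine B optical density before and after exposure. Reported as percent growth relative to vehicle control and to time-zero cell number; negative values indicate cell kill.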

MCF7 = assay: Growth inhibition of human MCF7 cells incubated for 48 hrs by sulforhodamine B assay; assay type: functional; settings: MCF7, 48 h
Procedure, shortened: (§3)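 NCI-60 five-dose study at 10⁻⁴, 10⁻⁵, 10⁻⁶, 10⁻⁷ and 10⁻⁸ M, 48 h incubation. Growth determined from sulforhodamine B optical density before and after exposure, relative to vehicle control and time-zero counts. GI₅₀ is the molar concentration giving 50% growth inhibition.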

A549 = assay: Growth inhibition of human A549/ATCC cells incubated for 48 hrs by sulforhodamine B assay; assay type: functional; settings: A549, 48 h; procedure, shortened: as §3
LOX IMVI = assay: Growth inhibition of human LOXIMVI cells incubated for 48 hrs by sulforhodamine B assay; assay type: functional; procedure, shortened: as §3
UO-31 = assay: Growth inhibition of human UO31 cells incubated for 48 hrs by sulforhodamine B assay; assay type: functional; settings: UO-31, 48 h; procedure, shortened: as §1
SK-OV-3 = assay: Growth inhibition of human SKOV3 cells incubated for 48 hrs by sulforhodamine B assay; assay type: functional; settings: SK-OV-3, 48 h; procedure, shortened: as §1
OVCAR-3 [2] = assay: Growth inhibition of human OVCAR3 cells at 10 uM after 48 hrs by sulforhodamine B assay relative to control; assay type: functional; settings: OVCAR-3, 48 h, values are per cent of control; procedure, shortened: as §2
MDA-MB-468 = assay: Growth inhibition of human MDA-MB-468 cells incubated for 48 hrs by sulforhodamine B assay; assay type: functional; settings: MDA-MB-468, 48 h; procedure, shortened: as §3
NCI-H522 [3] = assay: Growth inhibition of human NCI-H522 cells incubated for 48 hrs by sulforhodamine B assay; assay type: functional; settings: NCI-H522, 48 h; procedure, shortened: as §3
SK-MEL-2 = assay: Growth inhibition of human SK-MEL-2 cells incubated for 48 hrs by sulforhodamine B assay; assay type: functional; settings: SK-MEL-2, 48 h; procedure, shortened: as §3
IGROV-1 = assay: Growth inhibition of human IGROV1 cells incubated for 48 hrs by sulforhodamine B assay; assay type: functional; settings: IGROV-1, 48 h; procedure, shortened: as §3
SK-MEL-5 = assay: Growth inhibition of human SK-MEL-5 cells incubated for 48 hrs by sulforhodamine B assay; assay type: functional; settings: SK-MEL-5, 48 h; procedure, shortened: as §1
KM12 [4] = assay: Growth inhibition of human KM12 cells at 10 uM after 48 hrs by sulforhodamine B assay relative to control; assay type: functional; settings: KM12, 48 h, values are per cent of control; procedure, shortened: as §2
OVCAR-4 = assay: Growth inhibition of human OVCAR4 cells incubated for 48 hrs by sulforhodamine B assay; assay type: functional; settings: OVCAR-4, 48 h; procedure, shortened: as §3
M14 = assay: Growth inhibition of human M14 cells incubated for 48 hrs by sulforhodamine B assay; assay type: functional; settings: M14, 48 h; procedure, shortened: as §3
HOP-62 = assay: Growth inhibition of human HOP62 cells incubated for 48 hrs by sulforhodamine B assay; assay type: functional; settings: HOP-62, 48 h; procedure, shortened: as §3
SK-MEL-28 = assay: Growth inhibition of human SK-MEL-28 cells incubated for 48 hrs by sulforhodamine B assay; assay type: functional; settings: SK-MEL-28, 48 h; procedure, shortened: as §3
K562 = assay: Growth inhibition of human K562 cells incubated for 48 hrs by sulforhodamine B assay; assay type: functional; settings: K562, 48 h; procedure, shortened: as §3
COLO 205 = assay: Growth inhibition of human COLO205 cells incubated for 48 hrs by sulforhodamine B assay; assay type: functional; settings: COLO 205, 48 h; procedure, shortened: as §3
RPMI-8226 = assay: Growth inhibition of human RPMI8226 cells incubated for 48 hrs by sulforhodamine B assay; assay type: functional; settings: RPMI-8226, 48 h; procedure, shortened: as §3
Hs-578T = assay: Growth inhibition of human Hs578T cells incubated for 48 hrs by sulforhodamine B assay; assay type: functional; procedure, shortened: as §3
KM12 [5] = assay: Growth inhibition of human KM12 cells incubated for 48 hrs by sulforhodamine B assay; assay type: functional; settings: KM12, 48 h; procedure, shortened: as §3
NCI-H23 = assay: Growth inhibition of human NCI-H23 cells incubated for 48 hrs by sulforhodamine B assay; assay type: functional; settings: NCI-H23, 48 h; procedure, shortened: as §3
CCRF-CEM = assay: Growth inhibition of human CCRF-CEM cells incubated for 48 hrs by sulforhodamine B assay; assay type: functional; procedure, shortened: as §3
DU-145 [6] = assay: Growth inhibition of human DU145 cells incubated for 48 hrs by sulforhodamine B assay; assay type: functional; settings: DU-145, 48 h; procedure, shortened: as §3
MDA-MB-231 = assay: Growth inhibition of human MDA-MB-231 cells incubated for 48 hrs by sulforhodamine B assay; assay type: functional; settings: MDA-MB-231, 48 h; procedure, shortened: as §3
HCC 2998 = assay: Growth inhibition of human HCC2998 cells incubated for 48 hrs by sulforhodamine B assay; assay type: functional; settings: HCC 2998, 48 h; procedure, shortened: as §3
[7] = Cytotoxicity against stromal cells (unknown origin) assessed as reduction in cell viability by alamar blue assay; assay type: cell-based; settings: read-out: LD50 (the source's name)
HL-60(TB) = assay: Growth inhibition of human HL-60(TB) cells incubated for 48 hrs by sulforhodamine B assay; assay type: functional; settings: HL-60, 48 h; procedure, shortened: as §3
DU-145 [8] = assay: Growth inhibition of human DU145 cells at 10 uM after 48 hrs by sulforhodamine B assay relative to control; assay type: functional; settings: DU-145, 48 h, values are per cent of control; procedure, shortened: as §2
HOP-92 = assay: Growth inhibition of human HOP92 cells incubated for 48 hrs by sulforhodamine B assay; assay type: functional; settings: HOP-92, 48 h; procedure, shortened: as §3
NCI-H460 = assay: Growth inhibition of human NCI-H460 cells at 10 uM after 48 hrs by sulforhodamine B assay relative to control; assay type: functional; settings: NCI-H460, 48 h, values are per cent of control; procedure, shortened: as §2
Tubulin (Homo sapiens) = Tubulin (Homo sapiens) (UniProt P68371+Q9H4B7+P0DPH7+P68366+Q13509+Q71U36+P04350+Q3ZCM7+P07437+P68363+Q9BQE3+Q6PEY2+Q13885+Q9BVA1+Q9BUF5); assay: Inhibition of tubulin (unknown origin) polymerization at 2 uM by immunoblot analysis; assay type: protein-complex assay
Procedure, shortened: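 Cell-based assay. Cells were treated with compound at 1.0 and 2.0 μM. Polymerized tubulin (pellet) was separated from unpolymerized tubulin (supernatant), and both fractions were immunoblotted with anti-tubulin antibody.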

HCT-15 = assay: Growth inhibition of human HCT15 cells incubated for 48 hrs by sulforhodamine B assay; assay type: functional; settings: HCT-15, 48 h; procedure, shortened: as §3
OVCAR-3 [9] = assay: Growth inhibition of human OVCAR3 cells incubated for 48 hrs by sulforhodamine B assay; assay type: functional; settings: OVCAR-3, 48 h; procedure, shortened: as §3
NCI/ADR-RES = assay: Growth inhibition of human NCI/ADR-RES cells incubated for 48 hrs by sulforhodamine B assay; assay type: functional; procedure, shortened: as §3
SF-295 = assay: Growth inhibition of human SF295 cells incubated for 48 hrs by sulforhodamine B assay; assay type: functional; settings: SF-295, 48 h; procedure, shortened: as §3

SMILES | GI50 (UACC-62) [nM] | growth, % of control at 10 µM (NCI-H522 [1]) [%] | GI50 (MCF7) [nM] | GI50 (A549) [nM] | GI50 (LOX IMVI) [nM] | GI50 (UO-31) [nM] | GI50 (SK-OV-3) [nM] | growth, % of control at 10 µM (OVCAR-3 [2]) [%] | GI50 (MDA-MB-468) [nM] | GI50 (NCI-H522 [3]) [nM] | GI50 (SK-MEL-2) [nM] | GI50 (IGROV-1) [nM] | GI50 (SK-MEL-5) [nM] | growth, % of control at 10 µM (KM12 [4]) [%] | GI50 (OVCAR-4) [nM] | GI50 (M14) [nM] | GI50 (HOP-62) [nM] | GI50 (SK-MEL-28) [nM] | GI50 (K562) [nM] | GI50 (COLO 205) [nM] | further results
COc1ccc(/C=C(/c2cc(OC)c(OC)c(OC)c2)c2nnn[nH]2)cc1O | < 10 | -6.32 | < 10 | < 10 | < 10 | < 10 | < 10 | -8.5 | < 10 | < 10 | < 10 | < 10 | < 10 | -1.73 | < 10 | < 10 | < 10 | < 10 | < 10 | 970 | GI50 (RPMI-8226): < 10 nM; GI50 (Hs-578T): < 10 nM; GI50 (KM12 [5]): < 10 nM; GI50 (NCI-H23): < 10 nM; GI50 (CCRF-CEM): < 10 nM; GI50 (DU-145 [6]): < 10 nM; GI50 (MDA-MB-231): < 10 nM; GI50 (HCC 2998): < 10 nM; CC50 [7]: > 50000 nM; GI50 (HL-60(TB)): < 10 nM; growth, % of control at 10 µM (DU-145 [8]): 3.41%; GI50 (HOP-92): < 10 nM; growth, % of control at 10 µM (NCI-H460): 2.67%; inhibition (Tubulin (Homo sapiens)): Active; GI50 (HCT-15): < 10 nM; GI50 (OVCAR-3 [9]): < 10 nM; GI50 (NCI/ADR-RES): < 10 nM; GI50 (SF-295): 5280 nM
COc1ccc(/C(=C/c2ccc3ccccc3c2)c2nnn[nH]2)cc1OC | 860 | -2.85 | 4120 | 3800 | 5630 | 5590 | 3630 | -17.3 | 21500 | 1140 | 4360 | 4230 | 4680 | 24.5 | 7780 | 1900 | 2330 | 8070 | 670 | 2270 | GI50 (RPMI-8226): 4020 nM; GI50 (Hs-578T): 2230 nM; GI50 (KM12 [5]): 2790 nM; GI50 (NCI-H23): 5290 nM; GI50 (CCRF-CEM): 3330 nM; GI50 (DU-145 [6]): 3530 nM; GI50 (MDA-MB-231): 12500 nM; GI50 (HCC 2998): 5200 nM; CC50 [7]: > 50000 nM; GI50 (HL-60(TB)): 2560 nM; growth, % of control at 10 µM (DU-145 [8]): 20.9%; GI50 (HOP-92): 4590 nM; growth, % of control at 10 µM (NCI-H460): 14.1%; inhibition (Tubulin (Homo sapiens)): inactive; GI50 (HCT-15): 2920 nM; GI50 (OVCAR-3 [9]): 1690 nM; GI50 (NCI/ADR-RES): 1030 nM; GI50 (SF-295): 1510 nM

— ChEMBL document CHEMBL4371053, “A novel tetrazole analogue of resveratrol is a potent anticancer agent” (Bioorg Med Chem Lett, 2019)
